In one series the target is T1, Toll-like receptor 7 (Homo sapiens, UniProt Q9NYK1).
T1 sequence (Q9NYK1 whole entry): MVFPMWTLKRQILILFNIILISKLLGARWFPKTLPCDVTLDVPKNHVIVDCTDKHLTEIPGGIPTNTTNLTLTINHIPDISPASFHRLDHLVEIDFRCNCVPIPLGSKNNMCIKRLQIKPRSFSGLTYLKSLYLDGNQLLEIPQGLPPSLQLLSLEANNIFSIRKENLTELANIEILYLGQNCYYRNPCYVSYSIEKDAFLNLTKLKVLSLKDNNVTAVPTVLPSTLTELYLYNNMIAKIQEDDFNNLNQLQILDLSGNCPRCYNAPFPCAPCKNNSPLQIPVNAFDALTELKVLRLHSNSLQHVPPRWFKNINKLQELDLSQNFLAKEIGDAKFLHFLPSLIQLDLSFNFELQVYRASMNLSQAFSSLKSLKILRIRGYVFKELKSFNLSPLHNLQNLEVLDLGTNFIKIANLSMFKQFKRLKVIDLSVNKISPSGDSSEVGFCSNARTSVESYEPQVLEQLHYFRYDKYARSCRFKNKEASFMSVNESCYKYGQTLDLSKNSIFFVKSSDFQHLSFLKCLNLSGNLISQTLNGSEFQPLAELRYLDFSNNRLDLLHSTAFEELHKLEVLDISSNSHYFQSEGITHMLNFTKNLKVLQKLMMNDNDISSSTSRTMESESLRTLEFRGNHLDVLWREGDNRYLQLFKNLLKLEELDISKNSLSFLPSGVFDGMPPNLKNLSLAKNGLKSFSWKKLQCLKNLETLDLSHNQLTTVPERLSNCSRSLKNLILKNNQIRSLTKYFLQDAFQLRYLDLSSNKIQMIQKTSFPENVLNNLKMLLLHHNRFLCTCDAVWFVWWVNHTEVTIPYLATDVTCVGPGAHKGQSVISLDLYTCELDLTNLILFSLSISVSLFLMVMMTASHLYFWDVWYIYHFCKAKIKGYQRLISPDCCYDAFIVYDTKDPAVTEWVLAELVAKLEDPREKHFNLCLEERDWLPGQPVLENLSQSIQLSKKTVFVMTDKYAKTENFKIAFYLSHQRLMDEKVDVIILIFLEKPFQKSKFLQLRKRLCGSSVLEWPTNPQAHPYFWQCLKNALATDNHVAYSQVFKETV
The series can be described thus: Agonist activity at TLR7 in human cryopreserved PBMC assessed as induction of IFNalpha production measured after 24 hrs. In short, it runs like this: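 Cryopreserved healthy-donor human PBMC, recovered 2 h at 37°C/5% CO2, then 100k cells/well in RPMI/10% FBS exposed 24 h at 37°C to a 10-point half-log dilution series (0.5% final DMSO). Supernatant IFNα-2a quantified by MSD electrochemiluminescence immunoassay. For the ratio, divided by the IL-12p40 EC50 from the same PBMC screen.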

Series [1] in a line: Cytotoxicity against human MT4 cells assessed as reduction in cell viability measured after 4 to 5 days by celltiter-glo assay. The following applies: time 4-5 day. The format is cell-based. (In general: Cellular ATP, detected with luciferase, serves as a proxy for viable cell number.)
Series [2] in a line: Selectivity index, ratio of CC50 for human MT4 cells to EC50 for TLR8 in human cryopreserved PBMC assessed as induction of IL-12p40 production.
The nature of series [3]: Apparent permeability across apical to basolateral side in human Caco2 cells measured after 1 to 2 hrs by LC-MS/MS analysis. The note with it: Caco-2. On the technique in general: Passage across Caco-2 layers is used to estimate intestinal permeability.
Series [4] is described as follows: Apparent permeability across basolateral to apical side in human Caco2 cells measured after 1 to 2 hrs by LC-MS/MS analysis. The following applies: Caco-2.
Series [5] is described as follows: Clearance in rat hepatic microsomes at 2 uM measured up to 60 mins in presence of NADPH generating system by LC-MS/MS analysis. The note with it: liver microsomes. It counts as ADME, Microsome. (Liver microsomes are a subcellular fraction often used to study metabolism.)
Series [6] is described as follows: Clearance in dog hepatic microsomes at 2 uM measured up to 60 mins in presence of NADPH generating system by LC-MS/MS analysis. It counts as ADME, Canis lupus familiaris, Microsome. The note with it: liver microsomes.
The nature of series [7]: Clearance in cynomolgus monkey hepatic microsomes at 2 uM measured up to 60 mins in presence of NADPH generating system by LC-MS/MS analysis. It counts as ADME, Macaca fascicularis, Microsome. The following applies: liver microsomes.
The nature of series [8]: Clearance in human hepatic microsomes at 2 uM measured up to 60 mins in presence of NADPH generating system by LC-MS/MS analysis. It counts as ADME, Microsome. The following applies: liver microsomes.
Series [9] in a line: Drug metabolism in human hepatocytes assessed as core oxidation. The format is ADME, cell-based, Hepatocyte.
The next series concerns the target T2, Toll-like receptor 8 (Homo sapiens, UniProt Q9NR97).
T2 sequence (Q9NR97 whole entry): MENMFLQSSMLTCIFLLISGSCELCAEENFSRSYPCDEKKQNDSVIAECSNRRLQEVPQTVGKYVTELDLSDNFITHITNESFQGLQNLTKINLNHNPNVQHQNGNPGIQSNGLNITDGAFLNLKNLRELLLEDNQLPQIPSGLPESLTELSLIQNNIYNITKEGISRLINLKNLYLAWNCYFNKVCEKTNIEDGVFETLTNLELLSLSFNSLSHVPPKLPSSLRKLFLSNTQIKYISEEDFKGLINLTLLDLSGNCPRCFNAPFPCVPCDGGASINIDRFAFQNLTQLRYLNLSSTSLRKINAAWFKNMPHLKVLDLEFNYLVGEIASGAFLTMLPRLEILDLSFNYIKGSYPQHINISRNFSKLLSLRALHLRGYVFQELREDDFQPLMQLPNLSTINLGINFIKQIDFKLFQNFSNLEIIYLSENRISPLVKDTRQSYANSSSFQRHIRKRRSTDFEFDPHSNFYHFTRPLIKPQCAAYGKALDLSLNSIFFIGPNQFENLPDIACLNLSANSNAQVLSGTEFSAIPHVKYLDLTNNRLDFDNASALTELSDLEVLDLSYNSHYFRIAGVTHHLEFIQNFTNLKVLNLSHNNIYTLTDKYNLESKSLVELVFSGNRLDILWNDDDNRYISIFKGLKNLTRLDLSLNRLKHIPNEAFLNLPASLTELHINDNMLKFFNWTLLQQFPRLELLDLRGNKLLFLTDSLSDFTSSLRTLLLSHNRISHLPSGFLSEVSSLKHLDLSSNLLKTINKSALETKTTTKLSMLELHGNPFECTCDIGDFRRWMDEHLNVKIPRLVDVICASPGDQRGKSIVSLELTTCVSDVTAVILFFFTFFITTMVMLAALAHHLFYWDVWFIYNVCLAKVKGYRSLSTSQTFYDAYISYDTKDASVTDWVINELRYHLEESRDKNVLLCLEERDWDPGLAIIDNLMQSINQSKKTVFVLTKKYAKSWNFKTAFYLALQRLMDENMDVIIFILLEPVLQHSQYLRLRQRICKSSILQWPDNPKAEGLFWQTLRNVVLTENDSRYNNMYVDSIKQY
The series can be described thus: Agonist activity at TLR8 in human cryopreserved PBMC assessed as induction of IL-12p40 production measured after 24 hrs.

Another series is filed under the species Homo sapiens. Briefly: Selectivity ratio of EC50 for TLR7 in human cryopreserved PBMC assessed as induction of IFNalpha production to EC50 for TLR8 in human cryopreserved PBMC assessed as induction of IL-12p40 production. In short, it runs like this: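 Cryopreserved healthy-donor human PBMC, recovered 2 h at 37°C/5% CO2, then 100k cells/well in RPMI/10% FBS exposed 24 h at 37°C to a 10-point half-log dilution series (0.5% final DMSO). Supernatant IFNα-2a quantified by MSD electrochemiluminescence immunoassay. Normalized to 10 µM GS-9620 positive and DMSO negative controls; EC50 from 4-parameter logistic fit. For the ratio, divided by the IL-12p40 EC50 from the same PBMC screen.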

Here are results for two compounds from ChEMBL document CHEMBL4725242, “Discovery of GS-9688 (Selgantolimod) as a Potent and Selective Oral Toll-Like Receptor 8 Agonist for the Treatment of Chronic Hepatitis B” (J Med Chem, 2020).

For orientation: EC50 means the concentration giving half of the maximal effect. A word on the CC50: it is the concentration at which the toxic effect on the cells reaches its halfway point. Usually Papp A→B stands for how fast a substance crosses the layer from the apical side. As a reminder, the Papp B→A is how fast a substance crosses the layer from the basolateral side.

As to `CCCC[C@@](C)(CO)Nc1nc(N)nc2cccnc12`, the EC50 turned out to be 7.9 µM at Toll-like receptor 7 and 2.4 µM at Toll-like receptor 8. For the same compound, the CC50 in [1] came to 26 µM. For the same compound, the “Ratio CC50/EC50” value in [2] is listed as 11. Further, in series [3], the Papp A→B is 32 ×10⁻⁶ cm/s. Besides, the Papp B→A in series [4] is 31 ×10⁻⁶ cm/s. The CLhep predicted at 2 µM in [5] is 58.3 mL/min/kg; in series [6], 25 mL/min/kg; in series [7], 23.3 mL/min/kg; in series [8] it was 13.3 mL/min/kg. In series [9], the Drug metabolism entry was “Metabolite_Detected”.
Consider `CCCC[C@](C)(CO)Nc1nc(N)nc2cccnc12`, for which the values for the EC50 at Toll-like receptor 7 and on Toll-like receptor 8 were 15 µM and 0.17 µM, respectively. Further, the Ratio EC50 in the series listed under Homo sapiens was > 80. The CC50 in series [1] is 31 µM. Also, the “Ratio CC50/EC50” value in series [2] is listed as 182. Besides, in series [3], the Papp A→B was found to be 29 ×10⁻⁶ cm/s. Further, in series [4], the Papp B→A was 29 ×10⁻⁶ cm/s. Also, the CLhep predicted at 2 µM in series [5] was 58.3 mL/min/kg; in series [6] it was 23.3 mL/min/kg; in series [7], 21.7 mL/min/kg; in series [8] it was 13.3 mL/min/kg. The Drug metabolism entry in [9] is on record as “Metabolite_Detected”.
